Data from ChEMBL document CHEMBL1136659, “Benzamide derivatives as blockers of Kv1.3 ion channel” (Bioorg Med Chem Lett, 2003).

Legend:
[1] = biological target: T1, Potassium voltage-gated channel subfamily A member 3 (Homo sapiens, UniProt P22001); experiment: Inhibition of Kv1.3 ion channel. Measured in the Rb_Kv assay: [86Rb+] efflux from CHO cells stably transfected with Kv1.3 channel.; format: functional, cell-based
[2] = Inhibition of DiTc binding to Kv1.x channel in human brain membranes; format: cell membranes, Membrane
Outline: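 Displacement of diTC (C20-C29 ditritio-correolide) binding to human brain membranes carrying Kv1.x channels, primarily heteromultimeric Kv1.1/Kv1.2.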

[3] = biological target: T1, Potassium voltage-gated channel subfamily A member 3; experiment: Inhibition of [86Rb+] efflux from CHO cells stably transfected with Kv1.3 channel; format: functional, cell-based
[4] = biological target: T1, Potassium voltage-gated channel subfamily A member 3; experiment: Inhibition of DiTc binding to Kv1.3 channel in human brain membranes; format: cell membranes, Membrane

T1 sequence (P22001 whole entry): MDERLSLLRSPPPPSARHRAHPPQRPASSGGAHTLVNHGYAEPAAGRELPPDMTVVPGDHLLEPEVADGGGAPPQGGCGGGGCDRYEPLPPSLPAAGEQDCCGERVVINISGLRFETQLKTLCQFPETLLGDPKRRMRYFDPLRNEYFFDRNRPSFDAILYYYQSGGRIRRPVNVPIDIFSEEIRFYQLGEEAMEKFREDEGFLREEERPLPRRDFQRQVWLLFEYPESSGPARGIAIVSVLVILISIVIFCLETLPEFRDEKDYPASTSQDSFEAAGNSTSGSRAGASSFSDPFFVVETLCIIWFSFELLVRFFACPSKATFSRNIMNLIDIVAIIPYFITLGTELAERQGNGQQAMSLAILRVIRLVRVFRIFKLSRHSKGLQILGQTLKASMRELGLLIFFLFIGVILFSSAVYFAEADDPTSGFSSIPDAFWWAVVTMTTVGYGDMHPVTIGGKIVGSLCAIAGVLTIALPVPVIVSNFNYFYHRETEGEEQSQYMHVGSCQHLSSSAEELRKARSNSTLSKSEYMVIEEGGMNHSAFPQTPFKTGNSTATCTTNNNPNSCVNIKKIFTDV

With `COc1ccccc1C(=O)NC[C@]1(c2ccccc2)CC[C@H](OC(=O)NCc2ccccc2)CC1` the IC50 [1] was 245 nM.
`COc1ccc(C(=O)NCC2(c3ccccc3)CCC(=O)CC2)cc1` showed an IC50 [1] of 10000 nM.
Compound `COc1ccccc1C(=O)NC[C@]1(c2ccccc2)CC[C@@H](NC(C)=O)CC1` has an IC50 [1] of 470 nM.
Work on `CCCNC(=O)O[C@H]1CC[C@@](CNC(=O)c2ccccc2OC)(c2ccccc2)CC1` yielded an IC50 [2] of 30 nM, an IC50 [3] of 50 nM and an IC50 [4] of 5 nM.
In the case of `C=CCN(CC=C)C(=O)O[C@H]1CC[C@@](CNC(=O)c2ccccc2OC)(c2ccccc2)CC1`, the IC50 [1] is reported as 840 nM.
Work on `COc1ccccc1C(=O)NC[C@]1(c2ccccc2)CC[C@@H](OC(=O)NCc2ccccc2)CC1` yielded an IC50 [1] of 1700 nM.
In the case of `COc1ccccc1C(=O)N(C)CC1(c2ccccc2)CCC(=O)CC1`, the IC50 [1] is reported as greater than 30000 nM.
For `CCCNC(=O)O[C@H]1CC[C@](CNC(=O)c2ccccc2OC)(c2ccccc2)CC1`, the IC50 [2] was 76 nM, the IC50 [3] was 100 nM and the IC50 [4] was 79 nM.
Work on `C/C=C/C(=O)N[C@H]1CC[C@](CNC(=O)c2ccccc2OC)(c2ccccc2)CC1` yielded an IC50 [1] of 100 nM.
`C=CCOC(=O)O[C@H]1CC[C@](CNC(=O)c2ccccc2OC)(c2ccccc2)CC1` gave an IC50 [1] of 230 nM.
Work on `COc1ccccc1S(=O)(=O)NCC1(c2ccccc2)CCC(=O)CC1` yielded an IC50 [1] greater than 30000 nM.
With `COCCNC(=O)O[C@H]1CC[C@@](CNC(=O)c2ccccc2OC)(c2ccccc2)CC1` the IC50 [1] was 140 nM.
Compound `C=CCN(C)C(=O)N[C@H]1CC[C@](CNC(=O)c2ccccc2OC)(c2ccccc2)CC1` has an IC50 [1] of 195 nM.
`C=CCNC(=O)O[C@H]1CC[C@@](CNC(=O)c2cc(Cl)ccc2OC)(c2ccccc2)CC1` showed an IC50 [1] of 230 nM.
Work on `COCCNC(=O)O[C@H]1CC[C@](CNC(=O)c2ccccc2OC)(c2ccccc2)CC1` yielded an IC50 [1] of 140 nM.
In the case of `COc1ccccc1C(=O)NCC1(c2ccccc2)CCC(=O)CC1`, the IC50 [1] is reported as 200 nM.
In the case of `CCCCNC(=O)O[C@H]1CC[C@](CNC(=O)c2ccccc2OC)(c2ccccc2)CC1`, the IC50 [1] is reported as 140 nM.
Compound `O=C1CCC(CNC(=O)c2cccc(Cl)c2)(c2ccccc2)CC1` has an IC50 [1] of 30000 nM.
`CNC(=O)O[C@H]1CC[C@](CNC(=O)c2ccccc2OC)(c2ccccc2)CC1` showed an IC50 [2] of 104 nM, an IC50 [3] of 150 nM and an IC50 [4] of 99 nM.
Compound `CCCC(=O)N[C@H]1CC[C@@](CNC(=O)c2ccccc2OC)(c2ccccc2)CC1` has an IC50 [1] of 200 nM.
`COc1ccccc1C(=O)NC[C@]1(c2ccccc2)CC[C@H](NC(=O)Cc2ccccc2)CC1` gave an IC50 [1] of 130 nM.
For `COCCCNC(=O)O[C@H]1CC[C@](CNC(=O)c2ccccc2OC)(c2ccccc2)CC1`, the IC50 [1] was 130 nM.
Compound `C=CCNC(=O)O[C@H]1CC[C@@](CNC(=O)c2cc(F)ccc2O)(c2ccccc2)CC1` has an IC50 [1] of 140 nM.
With `C=CCNC(=O)O[C@H]1CC[C@@](CNC(=O)c2ccccc2OC)(c2ccccc2)CC1` the IC50 [2] was 112 nM, the IC50 [3] was 70 nM and the IC50 [4] was 18 nM.
`CNC(=O)O[C@H]1CC[C@@](CNC(=O)c2ccccc2OC)(c2ccccc2)CC1` gave an IC50 [2] of 33 nM, an IC50 [3] of 58 nM and an IC50 [4] of 5 nM.
`COc1ccccc1C(=O)NC[C@]1(c2ccccc2)CC[C@H](OC(=O)NC(C)C)CC1` gave an IC50 [1] of 130 nM.
In the case of `C/C=C/C(=O)N[C@H]1CC[C@@](CNC(=O)c2ccccc2OC)(c2ccccc2)CC1`, the IC50 [1] is reported as 440 nM.
Compound `COc1ccccc1C(=O)NC[C@]1(c2ccccc2)CC[C@@H](NC(=O)CCc2ccccc2)CC1` has an IC50 [1] of 570 nM.
Work on `COc1cccc(C(=O)NCC2(c3ccccc3)CCC(=O)CC2)c1` yielded an IC50 [1] greater than 30000 nM.
With `C=CCOC(=O)N[C@H]1CC[C@@](CNC(=O)c2ccccc2OC)(c2ccccc2)CC1` the IC50 [1] was 242 nM.
With `COc1ccccc1C(=O)NC[C@]1(c2ccccc2)CC[C@@H](OC(=O)Nc2ccccc2)CC1` the IC50 [1] was greater than 30000 nM.
Compound `COCCCNC(=O)O[C@H]1CC[C@@](CNC(=O)c2ccccc2OC)(c2ccccc2)CC1` has an IC50 [1] of 145 nM.
Work on `C=CCN(CC=C)C(=O)O[C@H]1CC[C@](CNC(=O)c2ccccc2OC)(c2ccccc2)CC1` yielded an IC50 [1] of 205 nM.
`COc1ccccc1C(=O)NC[C@]1(c2ccccc2)CC[C@@H](NC(=O)c2ccccc2Br)CC1` showed an IC50 [1] of 2790 nM.
`C=CCN(C)C(=O)O[C@H]1CC[C@@](CNC(=O)c2ccccc2OC)(c2ccccc2)CC1` showed an IC50 [1] of 320 nM.
Compound `CCOc1ccccc1C(=O)NCC1(c2ccccc2)CCC(=O)CC1` has an IC50 [1] of 580 nM.
In the case of `COc1ccccc1C(=O)N(C)CC1(c2ccccc2)CCNCC1`, the IC50 [1] is reported as greater than 30000 nM.
Work on `COc1ccccc1C(=O)NC[C@]1(c2ccccc2)CC[C@@H](NC(=O)Cc2ccccc2)CC1` yielded an IC50 [1] of 1050 nM.
`COc1ccccc1C(=O)NC[C@]1(c2ccccc2)CC[C@H](NC(=O)CCc2ccccc2)CC1` gave an IC50 [1] of 120 nM.
For `COc1ccccc1C(=O)NC[C@]1(c2ccccc2)CC[C@H](OC(=O)Nc2ccccc2)CC1`, the IC50 [1] was 120 nM.
For `CCC(=O)N[C@H]1CC[C@@](CNC(=O)c2ccccc2OC)(c2ccccc2)CC1`, the IC50 [1] was 210 nM.
`C=CCOC(=O)N[C@H]1CC[C@](CNC(=O)c2ccccc2OC)(c2ccccc2)CC1` gave an IC50 [2] of 68 nM, an IC50 [3] of 90 nM and an IC50 [4] of 72 nM.
`COc1ccccc1C(=O)NC[C@]1(c2ccccc2)CC[C@@H](NC(=O)C=C(C)C)CC1` showed an IC50 [1] of 470 nM.
In the case of `COc1ccccc1C(=O)NC[C@]1(c2ccccc2)CC[C@@H](OC(=O)NCCO)CC1`, the IC50 [1] is reported as 310 nM.
Compound `COc1ccccc1C(=O)NCC1CCCCC1` has an IC50 [1] greater than 30000 nM.
`C=CCNC(=O)O[C@H]1CC[C@@](CNC(=O)c2cccnc2OC)(c2ccccc2)CC1` gave an IC50 [1] of 325 nM.
In the case of `C=CCNC(=O)O[C@H]1CC[C@@](CNC(=O)c2cccc(Cl)c2O)(c2ccccc2)CC1`, the IC50 [1] is reported as 7200 nM.
`C=CCNC(=O)N[C@H]1CC[C@@](CNC(=O)c2ccccc2OC)(c2ccccc2)CC1` gave an IC50 [2] of 120 nM, an IC50 [3] of 150 nM and an IC50 [4] of 29 nM.
Work on `C=CCNC(=O)O[C@H]1CC[C@@](CNC(=O)c2cccc(Cl)c2OC)(c2ccccc2)CC1` yielded an IC50 [1] of 8380 nM.
`COc1ccccc1C(=O)NC[C@]1(c2ccccc2)CC[C@@H](OC(=O)NC(C)C)CC1` showed an IC50 [1] of 75 nM.
For `C=C(C)CNC(=O)O[C@H]1CC[C@](CNC(=O)c2ccccc2OC)(c2ccccc2)CC1`, the IC50 [1] was 120 nM.
Compound `C=CCNC(=O)O[C@H]1CC[C@](CNC(=O)c2ccccc2OC)(c2ccccc2)CC1` has an IC50 [2] of 170 nM, an IC50 [3] of 130 nM and an IC50 [4] of 140 nM.
With `COc1ccccc1C(=O)NC[C@]1(c2ccccc2)CC[C@@H](NC(=O)c2ccc(Br)cc2)CC1` the IC50 [1] was greater than 30000 nM.
`C=CCN(C)C(=O)O[C@H]1CC[C@](CNC(=O)c2ccccc2OC)(c2ccccc2)CC1` showed an IC50 [1] of 145 nM.
Work on `CCCCNC(=O)O[C@H]1CC[C@@](CNC(=O)c2ccccc2OC)(c2ccccc2)CC1` yielded an IC50 [1] of 90 nM.
Work on `COc1ccccc1C(=O)NC[C@]1(c2ccccc2)CC[C@H](OC(=O)NCCO)CC1` yielded an IC50 [1] of 95 nM.
`COc1ccccc1C(=O)NC[C@]1(c2ccccc2)CC[C@@H](NC(=O)c2cccc(Br)c2)CC1` showed an IC50 [1] greater than 30000 nM.
`COc1ccccc1C(=O)NC[C@]1(c2ccccc2)CC[C@@H](NC(=O)SC)CC1` gave an IC50 [1] of 150 nM.
In the case of `COc1ccccc1C(=O)NC[C@]1(c2ccccc2)CC[C@H](NC(=O)c2ccccc2)CC1`, the IC50 [1] is reported as 75 nM.
For `COc1ccccc1C(=O)NC[C@]1(c2ccccc2)CC[C@H](OC(=O)NCCc2ccccc2)CC1`, the IC50 [1] was 420 nM.
For `COc1ccccc1C(=O)NC[C@]1(c2ccccc2)CC[C@@H](NC(=O)c2ccccc2)CC1`, the IC50 [1] was 1560 nM.
With `O=C1CCC(CNC(=O)c2ccccc2)(c2ccccc2)CC1` the IC50 [1] was greater than 30000 nM.
Work on `CNc1ccccc1C(=O)NCC1(c2ccccc2)CCC(=O)CC1` yielded an IC50 [1] of 600 nM.
With `C=CCNC(=O)O[C@H]1CC[C@@](CNC(=O)c2cccc3c2OCC3)(c2ccccc2)CC1` the IC50 [1] was 3730 nM.
`COC(=O)N[C@H]1CC[C@@](CNC(=O)c2ccccc2OC)(c2ccccc2)CC1` gave an IC50 [1] of 135 nM.
Compound `COc1ccccc1C(=O)NC[C@]1(c2ccccc2)CC[C@H](OC(=O)NCCCc2ccccc2)CC1` has an IC50 [1] of 535 nM.
`C=CCNC(=O)N[C@H]1CC[C@](CNC(=O)c2ccccc2OC)(c2ccccc2)CC1` gave an IC50 [2] of 125 nM, an IC50 [3] of 140 nM and an IC50 [4] of 80 nM.
For `C=C(C)CNC(=O)O[C@H]1CC[C@@](CNC(=O)c2ccccc2OC)(c2ccccc2)CC1`, the IC50 [1] was 90 nM.
